The values that follow come from ChEMBL document CHEMBL1949640, “Discovery of substituted biphenyl oxazolidinone inhibitors of cholesteryl ester transfer protein” (ACS Med Chem Lett, 2011).

In data set [1] the target is T1, Cholesteryl ester transfer protein (Homo sapiens, UniProt P11597).
T1 sequence (P11597 whole entry): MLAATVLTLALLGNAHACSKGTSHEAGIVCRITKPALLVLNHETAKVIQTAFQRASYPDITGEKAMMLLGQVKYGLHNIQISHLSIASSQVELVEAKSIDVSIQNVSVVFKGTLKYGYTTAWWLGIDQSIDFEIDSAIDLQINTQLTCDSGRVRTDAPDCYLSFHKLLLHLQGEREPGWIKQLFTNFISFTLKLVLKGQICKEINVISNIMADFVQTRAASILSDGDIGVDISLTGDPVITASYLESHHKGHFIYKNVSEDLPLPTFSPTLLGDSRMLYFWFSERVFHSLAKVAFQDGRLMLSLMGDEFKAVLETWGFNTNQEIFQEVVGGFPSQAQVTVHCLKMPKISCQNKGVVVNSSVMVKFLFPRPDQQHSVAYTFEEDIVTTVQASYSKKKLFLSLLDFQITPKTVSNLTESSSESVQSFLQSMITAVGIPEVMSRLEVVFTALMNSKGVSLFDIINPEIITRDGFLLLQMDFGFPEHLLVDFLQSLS
Kind of data set: Inhibition of CETP-mediated BODIPY-labeled cholesteryl ester transfer after 45 mins by FRET analysis. In a few lines: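 Fluorescence transfer assay of cholesteryl ester transfer by CETP. IC50 taken from 10-point titrations, reported as the average of three or more titrations, the average of two, or a single titration.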

Data set [2] can be described thus: Volume of distribution in mouse. The format is ADME, organism-based. The note with it: in vivo.
A short description of data set [3]: Oral bioavailability in mouse. The format is ADME, organism-based. The note with it: in vivo.
For a further data set, the species on record is Mus musculus. Kind of data set: (§1) Clearance in mouse. The format is ADME, organism-based. The note with it: in vivo.
Data set [4] addresses T2, Cholesteryl ester transfer protein (Homo sapiens) (UniProt P11597).
T2 sequence (whole entry): T1 sequence (P11597 whole entry)
Kind of data set: Inhibition of CETP-mediated BODIPY-labeled cholesteryl ester transfer at 100 uM after 45 mins by FRET analysis.

A short description of data set [5]: as §1. The format is ADME, organism-based. The note with it: in vivo.

SMILES strings stand for the structures.

What is called IC50 is the point on the concentration scale where inhibition reaches its midpoint. Regarding `COc1ccc(C(C)C)cc1-c1ccc(C(F)(F)F)cc1CN1C(=O)OCC1c1cc(C(F)(F)F)cc(C(F)(F)F)c1` (racemic), in data set [1], the IC50 turned out to be 14.2 µM. Take `COc1ccc(C(C)C)cc1-c1ccc(C(F)(F)F)cc1CN1C[C@H](c2ccccc2)OC1=O`: the IC50 in data set [1] amounted to 37.2 µM. Still for that read-out and setting: the value for `COc1ccc(C(C)C)cc1-c1ccc(C(F)(F)F)cc1CN1CC(c2cc(C(F)(F)F)cc(C(F)(F)F)c2)OC1=O` (racemic) was 0.133 µM. In general, Vd refers to a proportionality between amount in the body and measured concentration, not a real space. Usually bioavailability stands for the share of a dose that reaches the circulation, judged against a reference dose that is usually intravenous. By clearance is commonly meant a measure of how efficiently the substance is removed, as volume per time. Low readings indicate inefficient removal, high ones efficient removal. In data set [2], `COc1ccc(C(C)C)cc1-c1ccc(C(F)(F)F)cc1CN1C[C@@H](c2cc(C(F)(F)F)cc(C(F)(F)F)c2)OC1=O` came in with a volume of distribution (Vd) of 3.4 L/kg. Besides, in data set [3], the bioavailability is 4%. The molecule also registered a clearance in the data set filed under Mus musculus of 31.6 mL/min/kg.

For the molecule `COC(=O)N(Cc1ccccc1)Cc1cc(C(F)(F)F)ccc1-c1cc(C(C)C)ccc1OC`, the half-inhibitory concentration (IC50) in data set [1] came to 27.3 µM. A word on the inhibition: it is the drop in the measured response relative to a control, in per cent. Lower therefore signals little suppression. On to `COc1ccc(C(C)C)cc1-c1ccc(C(F)(F)F)cc1CN1C[C@H](c2cc(C(F)(F)F)cc(C(F)(F)F)c2)OC1=O`, for which the inhibition in data set [4] was < 50%. `COc1ccc(C(C)C)cc1-c1ccc(C(F)(F)F)cc1CN1C[C@@H](c2ccccc2)OC1=O` returned a half-maximal inhibitory concentration (IC50) in data set [1] of 0.293 µM. For `COC(=O)N(Cc1cc(C(F)(F)F)cc(C(F)(F)F)c1)Cc1cc(C(F)(F)F)ccc1-c1cc(C(C)C)ccc1OC`, the Vd in data set [2] was determined as 3.3 L/kg. Further, in data set [3], the bioavailability worked out at 5%. This molecule displayed a clearance in data set [5] of 12.8 mL/min/kg.
